The text below walks through data of ChEMBL document CHEMBL1127299, “Inhibition of peptidylglycine alpha-amidating monooxygenase by N-substituted homocysteine analogs” (J Med Chem, 1994).

What is called IC50 is the midpoint of a concentration-inhibition curve. Usually inhibition stands for the relative decrease from the control value, in per cent.

Assay [1] has as its target T1, Peptidylglycine alpha-amidating monooxygenase (Rattus norvegicus, UniProt P14925).
T1 sequence (P14925 whole entry): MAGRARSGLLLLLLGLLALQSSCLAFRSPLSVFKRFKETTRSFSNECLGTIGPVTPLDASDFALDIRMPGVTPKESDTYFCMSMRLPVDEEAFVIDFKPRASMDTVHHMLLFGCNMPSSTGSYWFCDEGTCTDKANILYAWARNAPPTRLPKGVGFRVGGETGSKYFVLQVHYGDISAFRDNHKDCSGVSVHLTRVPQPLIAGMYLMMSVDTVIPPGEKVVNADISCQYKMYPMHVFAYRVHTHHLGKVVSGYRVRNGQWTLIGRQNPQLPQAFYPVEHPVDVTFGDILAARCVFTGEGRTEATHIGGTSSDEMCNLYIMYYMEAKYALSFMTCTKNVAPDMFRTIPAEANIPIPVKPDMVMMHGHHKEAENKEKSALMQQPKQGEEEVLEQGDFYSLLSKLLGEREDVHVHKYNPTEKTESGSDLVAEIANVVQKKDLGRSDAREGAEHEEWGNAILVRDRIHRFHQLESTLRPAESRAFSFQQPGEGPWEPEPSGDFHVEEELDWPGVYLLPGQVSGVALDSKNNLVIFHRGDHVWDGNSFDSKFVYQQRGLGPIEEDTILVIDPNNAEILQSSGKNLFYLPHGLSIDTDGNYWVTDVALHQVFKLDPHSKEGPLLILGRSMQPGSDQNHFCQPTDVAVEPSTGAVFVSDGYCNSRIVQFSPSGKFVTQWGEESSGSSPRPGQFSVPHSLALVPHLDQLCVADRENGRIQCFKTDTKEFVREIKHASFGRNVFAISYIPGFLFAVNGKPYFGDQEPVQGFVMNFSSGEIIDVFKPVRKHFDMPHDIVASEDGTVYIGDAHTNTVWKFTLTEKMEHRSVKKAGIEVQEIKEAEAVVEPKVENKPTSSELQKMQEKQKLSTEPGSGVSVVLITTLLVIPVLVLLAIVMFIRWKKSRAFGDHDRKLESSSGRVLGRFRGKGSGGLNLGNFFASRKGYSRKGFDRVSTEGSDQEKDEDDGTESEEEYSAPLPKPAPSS
Put plainly: Inhibitory activity against peptidylglycine alpha-amidating monooxygenase (PAM) was determined. Type of assay: functional. The method, boiled down:
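Partially purified PAM (DEAE cartridge, then Sephacryl 300 SF), 13.5 μU, preincubated with inhibitor 20 min at room temperature in 150 mM TES pH 7.0 with 0.001% Triton-100. Started with N-dansyl-D-Tyr-Phe-Gly (2.0 μM) plus ascorbate (3 mM), quenched with EDTA. Seven or more concentrations in duplicate, three runs; IC50 by least squares on log dose–response.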

Assay [2] deals with T2, Peptidylglycine alpha-amidating monooxygenase (Rattus norvegicus) (UniProt P14925).
T2 sequence (whole entry): T1 sequence (P14925 whole entry)
As to the kind of experiment: (§1) Inhibition of PAM on Substance P biosynthesis in the dorsal root ganglion (DRG) cell culture assay. Type of assay: functional, tissue-based. On the set-up: concentration or dose not given beside the values. Conditions: concentration not given here. The method, boiled down: (§2)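 Rat primary dorsal root ganglion neurons cultured without ascorbate for six days. On day 6 inhibitor added (10 μM), then ascorbate 500 μM 12 h later, incubated overnight. SP measured by RIA with an antibody selective for SP over SP-Gly. SP-Gly found by treating a duplicate sample with 3.5 μg PAM and taking the difference in SP; percent inhibition.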

Assay [3] has as its target T2, Peptidylglycine alpha-amidating monooxygenase (Rattus norvegicus). The assay is described as §1. Type of assay: functional, tissue-based. The settings on record: concentration not given here. In short, it runs like this:
as §2

Non-standard residues stand in square brackets, D forms with d. Residues, ends and D or L forms follow the SMILES beside them. ξ: configuration not given here. *: point of attachment. Hydrocinnamoyl = O=C(CCc1ccccc1)*; hCys = N[C@@H](CCS)C(=O)O; Nle = CCCC[C@H](N)C(=O)O; Cbz = O=C(OCc1ccccc1)*; Boc = CC(C)(C)OC(=O)*; ξhCys = NC(CCS)C(=O)O; OBn = c1ccc(CO*)cc1 Bounds are passed on as bounds.

Turning to `C[C@H](NC(=O)[C@H](Cc1ccccc1)NC(=O)[C@@H](Cc1ccc(O)cc1)NC(=O)OC(C)(C)C)C(=O)O`, in assay [1], the IC50 is above 10000 nM.
Same read-out and setting: then `NC(=O)C[C@H](NC(=O)[C@H](Cc1ccccc1)NC(=O)CCc1ccccc1)C(=O)O` (Hydrocinnamoyl-Phe-Asn-OH), with above 10000 nM.
In assay [1], `CC(C)(C)OC(=O)N[C@H](Cc1ccc(O)cc1)C(=O)N[C@@H](Cc1ccccc1)C(=O)N[C@@H](CO)C(=O)O` returned an IC50 above 10000 nM.
Consider `O=C(N[C@@H](Cc1ccccc1)C(=O)NC(CCS)C(=O)O)c1ccc2ccccc2c1` (stereo partly specified), for which, in assay [2], the inhibition came out at 67%. The molecule further had an IC50 in assay [1] of 10 nM.
In assay [2], `O=C(COc1ccccc1)N[C@@H](Cc1ccccc1)C(=O)NC(CCS)C(=O)O` (stereo partly specified) returned an inhibition of 22%. The molecule also gave an IC50 in assay [1] of 14 nM.
`O=C(CCc1ccccc1)NC(CCS)C(=O)O` (stereo unspecified) returned an IC50 in assay [1] of 7500 nM.
`CC(C)(C)OC(=O)N[C@H](Cc1ccc(O)cc1)C(=O)N[C@@H](Cc1ccccc1)C(=O)N[C@@H](CS)C(=O)O` registered an IC50 in assay [1] of 340 nM.
As to `CCCC[C@H](NC(=O)CCc1ccccc1)C(=O)NC(CCS)C(=O)O` (stereo partly specified) (Hydrocinnamoyl-[Nle]-[ξhCys]-OH), 23 nM corresponded to half-maximal inhibition in assay [1] (IC50). The inhibition in assay [3] is 7%.
`CC(C)(C)OC(=O)N[C@@H](Cc1ccccc1)C(=O)N[C@@H](CCS)C(=O)O` (Boc-Phe-[hCys]-OH): the IC50 in assay [1] is 53 nM.
For the molecule `O=C(CCc1ccc(Cl)c(Cl)c1)N[C@@H](Cc1ccccc1)C(=O)NC(CCS)C(=O)O` (stereo partly specified), the inhibition in assay [2] is 37%. In assay [1], the IC50 was 55 nM.
Take `CC(C)(C)OC(=O)N[C@H](Cc1ccccc1)C(=O)N[C@@H](Cc1ccccc1)C(=O)N[C@@H](CCS)C(=O)O`: in assay [2], the inhibition stood at 34%. Moreover, inhibition in assay [1] was half-maximal at 39 nM (IC50).
Take `N[C@H](Cc1ccc(O)cc1)C(=O)N[C@@H](Cc1ccccc1)C(=O)NCC(=O)O`: the IC50 in assay [1] is above 10000 nM.
In assay [1], `CC(C)C[C@H](NC(=O)CCc1ccccc1)C(=O)NC(CCS)C(=O)O` (stereo partly specified) (Hydrocinnamoyl-Leu-[ξhCys]-OH) gave an IC50 of 300 nM.
Regarding `O=C(CCc1ccccc1)N[C@@H](Cc1ccccc1)C(=O)N[C@H](CCS)C(=O)O`, the IC50 in assay [1] was 610 nM.
Take `O=C(CCc1ccccc1)N[C@@H](Cc1ccccc1)C(=O)N[C@@H](CS)C(=O)O` (Hydrocinnamoyl-Phe-Cys-OH): inhibition in assay [1] was half-maximal at 330 nM (IC50).
On the same count and under the same terms, under `CC(C)[C@H](NC(=O)CCc1ccccc1)C(=O)NC(CCS)C(=O)O` (stereo partly specified) (Hydrocinnamoyl-Val-[ξhCys]-OH) stands 160 nM; under `O=C(O)C[C@H](NC(=O)[C@H](Cc1ccccc1)NC(=O)CCc1ccccc1)C(=O)O` (Hydrocinnamoyl-Phe-Asp-OH), above 10000 nM.
In assay [2], `O=C(CCc1ccccc1)N[C@@H](Cc1ccccc1)C(=O)N[C@@H](CCS)C(=O)O` yielded an inhibition of 25%. For the same molecule, in assay [1], half-maximal inhibition (IC50) required 10 nM.
With `CN(C)c1cccc2c(S(=O)(=O)N[C@H](Cc3ccc(O)cc3)C(=O)N[C@@H](Cc3ccccc3)C(=O)NCC(=O)O)cccc12`, in assay [1], the IC50 amounted to 4200 nM.
As for `CC(C)(C)OC(=O)N[C@H](Cc1ccc(O)cc1)C(=O)N[C@@H](Cc1ccccc1)C(=O)NCC(=O)O`, the midpoint of inhibition in assay [1], the IC50, lay at 4000 nM.
As to `O=C(O)CC[C@H](NC(=O)[C@H](Cc1ccccc1)NC(=O)CCc1ccccc1)C(=O)O` (Hydrocinnamoyl-Phe-Glu-OH), the IC50 in assay [1] is above 10000 nM.
`O=C(CCc1ccccc1)N[C@@H](Cc1ccccc1)C(=O)NC(CCS)C(=O)OCc1ccccc1` (stereo partly specified) (Hydrocinnamoyl-Phe-[ξhCys]-OBn) yielded an IC50 in assay [1] above 10000 nM.
In assay [2], `O=C(N[C@@H](Cc1ccccc1)C(=O)N[C@@H](CCS)C(=O)O)OCc1ccccc1` (Cbz-Phe-[hCys]-OH) came in with an inhibition of 40%. Moreover, in assay [1], the IC50 was determined as 18 nM.
The molecule `CSCC[C@H](NC(=O)CCc1ccccc1)C(=O)NC(CCS)C(=O)O` (stereo partly specified) registered an IC50 in assay [1] of 18 nM.
In turn, `O=C(CCc1ccccc1)N[C@@H](Cc1ccccc1)C(=O)NC(CCS)C(=O)O` (stereo partly specified) returned an inhibition in assay [2] of 28%. The molecule further displayed an IC50 in assay [1] of 15 nM.
`O=C(CCc1ccccc1)N[C@@H](Cc1ccccc1)C(=O)NC1CCSC1=O` (stereo partly specified) returned an inhibition in assay [2] of 37%. Also, in assay [1], the IC50 is above 10000 nM.
The molecule `O=C(N[C@@H](Cc1ccccc1)C(=O)NC(CCS)C(=O)O)c1cc2ccccc2[nH]1` (stereo partly specified) came in with an inhibition in assay [2] of 42%. In assay [1], this molecule showed an IC50 of 8 nM.
As to `O=C(O)CNC(=O)[C@H](Cc1ccccc1)NC(=O)[C@@H](Cc1ccc(O)cc1)NC(=O)OCc1ccccc1`, in assay [1], the half-inhibitory concentration (IC50) came to 3500 nM.
Consider `O=C(CCc1ccccc1)N[C@@H](Cc1ccccc1)C(=O)NCCCS`, for which the IC50 in assay [1] turned out to be 1600 nM.
Molecule `CCC(C)CC(=O)N[C@@H](Cc1ccccc1)C(=O)N[C@@H](CCS)C(=O)O` (stereo partly specified) had an inhibition in assay [2] of 10%. The molecule further yielded an IC50 in assay [1] of 29 nM.
